pIC50: −log10 of the molar value.
Tests used:
[1] = biological target: T1, M-phase inducer phosphatase 2 (Homo sapiens, UniProt P30305); test: Inhibition of histidine-tagged human recombinant Cdc25B catalytic domain expressed in Escherichia coli
T1 sequence (P30305 whole entry): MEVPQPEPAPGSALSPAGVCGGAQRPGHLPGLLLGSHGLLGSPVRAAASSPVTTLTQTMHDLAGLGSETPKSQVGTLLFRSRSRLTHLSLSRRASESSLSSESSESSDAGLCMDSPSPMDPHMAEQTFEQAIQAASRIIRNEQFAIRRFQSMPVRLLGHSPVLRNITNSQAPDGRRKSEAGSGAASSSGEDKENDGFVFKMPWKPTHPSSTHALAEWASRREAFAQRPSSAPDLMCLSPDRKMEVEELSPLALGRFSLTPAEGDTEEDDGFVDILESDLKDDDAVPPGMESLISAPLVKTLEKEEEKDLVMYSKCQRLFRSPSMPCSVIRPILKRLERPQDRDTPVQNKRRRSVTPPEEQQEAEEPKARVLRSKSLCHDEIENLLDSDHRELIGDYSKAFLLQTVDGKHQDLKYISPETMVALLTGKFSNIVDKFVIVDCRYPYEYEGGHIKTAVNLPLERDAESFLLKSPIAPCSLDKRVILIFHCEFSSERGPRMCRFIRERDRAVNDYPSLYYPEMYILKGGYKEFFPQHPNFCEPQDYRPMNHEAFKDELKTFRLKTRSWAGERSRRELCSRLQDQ

[2] = biological target: T2, Dual specificity protein phosphatase 6 (Rattus norvegicus, UniProt Q64346); test: Inhibition of histidine-tagged rat recombinant MKP3 catalytic domain expressed in Escherichia coli BL21(DE3)
T2 sequence (Q64346 whole entry): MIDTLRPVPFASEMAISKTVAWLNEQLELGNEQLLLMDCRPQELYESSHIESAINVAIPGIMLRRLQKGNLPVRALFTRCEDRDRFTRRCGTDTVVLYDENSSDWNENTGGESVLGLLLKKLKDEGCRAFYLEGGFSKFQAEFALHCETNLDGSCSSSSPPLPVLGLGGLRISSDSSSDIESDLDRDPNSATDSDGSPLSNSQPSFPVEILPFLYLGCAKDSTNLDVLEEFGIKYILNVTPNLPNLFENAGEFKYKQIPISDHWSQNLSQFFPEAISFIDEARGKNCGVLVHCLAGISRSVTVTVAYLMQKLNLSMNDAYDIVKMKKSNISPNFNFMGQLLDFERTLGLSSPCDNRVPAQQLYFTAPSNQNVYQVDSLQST
Method in brief: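 Recombinant MKP-3 was expressed from a bacterial plasmid. Phosphatase activity was read from O-methyl fluorescein phosphate hydrolysis in a 25 μL final mixture, incubated 20 or 60 min at ambient temperature. Product fluorescence was read at excitation 485 nm and emission 530 nm. IC50 came from at least six inhibitor concentrations.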

[3] = biological target: T3, Dual specificity protein phosphatase 1 (Mus musculus, UniProt P28563); test: Inhibition of histidine-tagged mouse MKP1 catalytic domain expressed in […]
T3 sequence (P28563 whole entry): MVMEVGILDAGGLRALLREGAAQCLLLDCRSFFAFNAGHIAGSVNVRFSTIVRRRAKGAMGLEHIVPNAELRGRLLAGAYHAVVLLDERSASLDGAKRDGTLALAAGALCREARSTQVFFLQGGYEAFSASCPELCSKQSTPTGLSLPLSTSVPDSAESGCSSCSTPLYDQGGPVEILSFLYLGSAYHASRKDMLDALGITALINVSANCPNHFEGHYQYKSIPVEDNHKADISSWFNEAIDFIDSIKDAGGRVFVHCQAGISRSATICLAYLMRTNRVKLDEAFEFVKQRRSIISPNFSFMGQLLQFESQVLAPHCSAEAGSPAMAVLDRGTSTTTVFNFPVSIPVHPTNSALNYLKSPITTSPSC

Measured: pIC50

Cc1c(NCC=O)c(O)c2ccccc2c1O [2-(2-hydroxyethylamino)-3-methylnaphthalene-1,4-dione]
< 4.30: all assays above

O=CCNc1cc(O)c2ccccc2c1O [2-(2-hydroxyethylamino)naphthalene-1,4-dione]
< 4.30: all assays above
